Activity calls are given as the source filed them. The rule behind the calls is not given here.
Columns and labels:
[1] = biological target: D(3) dopamine receptor (Homo sapiens) (UniProt P35462); assay: Displacement of [3H]spiperone from human recombinant dopamine D3 receptor expressed in CHO cells at 10 uM; assay type: cell-based
Procedure, shortened: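 Human recombinant D3 receptor from CHO cells; [3H]spiperone 0.3 nM as ligand; (+)-buctaclamol reference compound.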

[2] = tested on: 5-HT (non-selective) serotonin receptor (Rattus norvegicus); assay: Inhibition of [3H]serotonine binding to non-selective 5-HT serotoninergic receptor in rat cerebral cortex at 10 uM
[3] = biological target: Dual specificity mitogen-activated protein kinase kinase 1 (Oryctolagus cuniculus) (UniProt P29678); assay: Inhibition of rabbit recombinant MEK1 expressed in Escherichia coli at 10 uM by liquid scintillation counting in presence of [33gammaP]ATP
Procedure, shortened: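 Rabbit recombinant MEK1 from E. coli; ATP plus unactivated MAP kinase (0.01 mg/mL) as substrate; staurosporine reference; liquid scintillation detection; 10 µM.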

Rattus norvegicus [4] = organism: Rattus norvegicus; assay: Inhibition of rat recombinant MAPK at 10 uM by liquid scintillation counting in presence of [33gammaP]ATP
Procedure, shortened: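 Rat recombinant ERK42 MAP kinase expressed in E. coli; [γ33-P]ATP with MBP (0.5 mg/mL); staurosporine reference; liquid scintillation read-out; 10 µM compound.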

[5] = biological target: Insulin receptor (Homo sapiens) (UniProt P06213); assay: Inhibition of human recombinant IR at 10 uM by liquid scintillation counting in presence of [33gammaP]ATP
Procedure, shortened: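 Human recombinant insulin receptor kinase; [γ33-P]ATP plus poly GT (0.03 mg/mL); staurosporine reference; liquid scintillation detection; 10 µM compound.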

[6] = biological target: Glutamate NMDA receptor (Rattus norvegicus) (UniProt P35439+Q00959+Q00960+Q00961+Q62645+Q8VHN2+Q9R1M7); assay: Displacement of [3H]CGP39653 from NMDA receptor in rat cerebral cortex at 10 uM; assay type: tissue-based
[7] = biological target: Proto-oncogene tyrosine-protein kinase Src (Homo sapiens) (UniProt P12931); assay: Inhibition of Src at 10 uM
Bos taurus = organism: Bos taurus; assay: Inhibition of bovine thymus p56LCK at 10 uM by liquid scintillation counting in presence of [33gammaP]ATP
Procedure, shortened: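 p56lck from bovine thymus; [γ33-P]ATP with polyGT (0.5 mg/mL) substrate; staurosporine reference; liquid scintillation read-out; compounds tested at 10 µM.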

Rattus norvegicus [8] = organism: Rattus norvegicus; assay: Displacement of [3H]cystisine from alpha-BGTX sensitive nicotinic acetylcholine receptor in rat cerebral cortex; assay type: tissue-based; design: concentration or dose not given beside the values; details: concentration not given here
[9] = biological target: Epidermal growth factor receptor (Homo sapiens) (UniProt P00533); assay: Inhibition of EGFR in human A431 at 10 uM by liquid scintillation counting in presence of [33gammaP]ATP
Procedure, shortened: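 EGFR kinase from A-431 cells; substrate [γ33-P]ATP plus poly GAT (0.48 mg/mL); PD 153035 reference; product measured by liquid scintillation; compounds at 10 µM.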

[10] = biological target: D(2) dopamine receptor (Homo sapiens) (UniProt P14416); assay: Displacement of [3H]spiperone from human recombinant dopamine D2 receptor expressed in CHO cells at 10 uM; assay type: cell-based
Procedure, shortened: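 Human recombinant D2 receptor expressed in CHO cells; [3H]spiperone ligand at 0.3 nM; (+)-buctaclamol as reference compound.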

[11] = biological target: Tyrosine-protein kinase ABL1 (Mus musculus) (UniProt P00520); assay: Inhibition of mouse recombinant Abl expressed in Escherichia coli at 10 uM by fluorescence polarization
Rattus norvegicus [12] = organism: Rattus norvegicus; assay: Displacement of [3H]AMPA from AMPA receptor in rat cerebral cortex at 10 uM; assay type: tissue-based
Rattus norvegicus [13] = organism: Rattus norvegicus; assay: Displacement of [3H]cystisine from alpha-BGTX insensitive nicotinic acetylcholine receptor in rat cerebral cortex at 10 uM; assay type: tissue-based
Rattus norvegicus [14] = organism: Rattus norvegicus; assay: Inhibition of rat CAM2 at 10 uM by liquid scintillation counting in presence of [33gammaP]ATP
Procedure, shortened: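 CaM kinase II from rat brain; [γ33-P]ATP plus autocamtide-2 (5 µM); staurosporine reference; labelled autocamtide-2 counted by liquid scintillation; compounds at 10 µM.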

[15] = biological target: T1, Alpha-2A adrenergic receptor (Rattus norvegicus) (UniProt P22909); assay: Displacement of [3H]RX821002 from alpha2 adrenoceptor in rat cerebral cortex at 10 uM; assay type: tissue-based
T1 sequence (whole entry): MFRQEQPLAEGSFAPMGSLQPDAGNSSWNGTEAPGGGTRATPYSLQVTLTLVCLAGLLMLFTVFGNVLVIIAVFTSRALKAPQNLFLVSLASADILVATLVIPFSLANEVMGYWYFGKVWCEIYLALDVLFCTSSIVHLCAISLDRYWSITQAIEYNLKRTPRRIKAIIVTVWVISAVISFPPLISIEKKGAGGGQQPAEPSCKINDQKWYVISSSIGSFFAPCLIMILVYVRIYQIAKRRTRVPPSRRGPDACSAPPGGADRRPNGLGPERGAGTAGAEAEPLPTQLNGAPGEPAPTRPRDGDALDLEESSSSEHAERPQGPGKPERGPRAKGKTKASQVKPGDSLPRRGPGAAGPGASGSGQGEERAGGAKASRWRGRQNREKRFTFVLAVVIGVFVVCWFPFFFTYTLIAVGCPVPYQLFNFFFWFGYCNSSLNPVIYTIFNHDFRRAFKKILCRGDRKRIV
Procedure, shortened: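 Rat cerebral cortex source; [3H]RX 821002 ligand at 0.5 nM; yohimbine as reference compound; non-selective alpha-2 site.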

[16] = Displacement of [3H]QNB from muscarinic receptor at 10 uM
[17] = biological target: Glycogen synthase kinase-3 beta (Homo sapiens, UniProt P49841); assay: Inhibition of GSK3-beta by liquid scintillation counting
Procedure, shortened: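 GSK-3β enzyme incubated with test compound at various concentrations, GS-1 peptide substrate (15 mM as printed), 15 μM ATP plus 0.2 μCi [γ-32P]ATP, in 50 mM Tris pH 7.5, 10 mM MgCl2, 1 mM EGTA, 1 mM EDTA; 20 min at 37 °C. Aliquots spotted on P81 phosphocellulose, washed in 1% phosphoric acid, counted by liquid scintillation.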

[18] = biological target: Glycogen synthase kinase-3 beta (Mus musculus) (UniProt Q9WV60); assay: Inhibition of GSK-3-beta-mediated tau phosphorylation in mouse granule cerebellar neurons cells after 16 hrs by Western blot
Procedure, shortened: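 Cerebellar granule neurons from P6 mice, plated on poly-L-lysine and grown 48 h in serum-free neurobasal/B-27 with 12.5 mM KCl; compounds 0.5–25 µM; LiCl 10 mM positive control with excess myo-inositol; lysates blotted with PHF-1 and Tau-1, normalised to β-actin, densitometry; mean of three experiments, control = 100 r.u.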

Sequence of Proto-oncogene tyrosine-protein kinase Src (Homo sapiens) (P12931 2-536 limits assumed): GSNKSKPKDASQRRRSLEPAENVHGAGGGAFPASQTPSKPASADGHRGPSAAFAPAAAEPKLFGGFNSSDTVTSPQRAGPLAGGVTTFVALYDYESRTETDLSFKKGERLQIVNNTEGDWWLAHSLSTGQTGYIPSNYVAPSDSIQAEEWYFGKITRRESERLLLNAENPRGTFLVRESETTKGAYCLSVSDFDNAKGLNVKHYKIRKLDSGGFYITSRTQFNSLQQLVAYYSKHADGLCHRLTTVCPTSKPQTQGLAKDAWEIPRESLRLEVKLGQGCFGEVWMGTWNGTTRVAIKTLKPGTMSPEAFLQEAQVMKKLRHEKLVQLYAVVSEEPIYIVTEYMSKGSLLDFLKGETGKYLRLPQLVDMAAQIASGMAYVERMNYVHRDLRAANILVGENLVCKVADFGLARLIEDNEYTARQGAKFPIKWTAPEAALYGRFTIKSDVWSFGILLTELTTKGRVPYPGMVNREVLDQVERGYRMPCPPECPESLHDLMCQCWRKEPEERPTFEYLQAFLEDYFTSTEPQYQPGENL
Sequence of Dual specificity mitogen-activated protein kinase kinase 1 (Oryctolagus cuniculus) (P29678 whole entry): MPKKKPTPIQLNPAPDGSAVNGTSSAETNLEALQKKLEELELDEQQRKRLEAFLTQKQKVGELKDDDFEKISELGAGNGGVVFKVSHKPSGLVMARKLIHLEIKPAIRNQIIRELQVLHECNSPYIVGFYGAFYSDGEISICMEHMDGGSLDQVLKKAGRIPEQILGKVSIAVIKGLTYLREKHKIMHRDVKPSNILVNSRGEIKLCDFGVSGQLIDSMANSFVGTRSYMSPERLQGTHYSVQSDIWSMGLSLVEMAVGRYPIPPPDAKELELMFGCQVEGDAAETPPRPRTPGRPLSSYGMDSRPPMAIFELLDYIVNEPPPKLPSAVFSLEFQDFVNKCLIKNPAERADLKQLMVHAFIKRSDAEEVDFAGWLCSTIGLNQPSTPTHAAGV
Sequence of Tyrosine-protein kinase ABL1 (Mus musculus) (P00520 whole entry): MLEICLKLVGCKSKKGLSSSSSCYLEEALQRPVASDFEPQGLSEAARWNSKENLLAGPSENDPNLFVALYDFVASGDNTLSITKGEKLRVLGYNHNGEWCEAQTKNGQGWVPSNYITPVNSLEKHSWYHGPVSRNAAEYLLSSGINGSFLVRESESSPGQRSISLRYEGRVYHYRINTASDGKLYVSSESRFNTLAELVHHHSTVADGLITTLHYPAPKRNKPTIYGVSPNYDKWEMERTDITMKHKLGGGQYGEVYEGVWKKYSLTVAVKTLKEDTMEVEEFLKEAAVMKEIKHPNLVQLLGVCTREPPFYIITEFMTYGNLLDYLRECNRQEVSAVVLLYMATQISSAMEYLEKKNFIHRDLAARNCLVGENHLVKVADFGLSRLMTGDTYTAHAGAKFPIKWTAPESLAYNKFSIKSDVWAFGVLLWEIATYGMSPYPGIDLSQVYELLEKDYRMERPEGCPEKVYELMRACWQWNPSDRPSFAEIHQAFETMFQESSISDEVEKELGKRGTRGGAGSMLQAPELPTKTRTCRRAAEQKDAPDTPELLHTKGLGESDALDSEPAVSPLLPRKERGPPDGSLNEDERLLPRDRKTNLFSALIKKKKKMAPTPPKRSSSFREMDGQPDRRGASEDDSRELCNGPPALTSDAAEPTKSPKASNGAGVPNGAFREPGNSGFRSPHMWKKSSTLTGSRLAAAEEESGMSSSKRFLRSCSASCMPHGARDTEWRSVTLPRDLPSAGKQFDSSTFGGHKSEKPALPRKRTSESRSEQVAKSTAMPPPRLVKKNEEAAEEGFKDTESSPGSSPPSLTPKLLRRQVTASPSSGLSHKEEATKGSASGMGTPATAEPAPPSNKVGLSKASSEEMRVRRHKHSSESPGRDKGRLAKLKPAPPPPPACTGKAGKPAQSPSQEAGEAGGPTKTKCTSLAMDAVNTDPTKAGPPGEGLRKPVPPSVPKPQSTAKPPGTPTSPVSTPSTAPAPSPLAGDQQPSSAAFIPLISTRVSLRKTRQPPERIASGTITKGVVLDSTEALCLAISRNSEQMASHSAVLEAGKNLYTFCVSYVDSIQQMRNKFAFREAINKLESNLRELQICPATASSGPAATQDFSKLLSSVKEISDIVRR
Sequence of D(3) dopamine receptor (Homo sapiens) (P35462 whole entry): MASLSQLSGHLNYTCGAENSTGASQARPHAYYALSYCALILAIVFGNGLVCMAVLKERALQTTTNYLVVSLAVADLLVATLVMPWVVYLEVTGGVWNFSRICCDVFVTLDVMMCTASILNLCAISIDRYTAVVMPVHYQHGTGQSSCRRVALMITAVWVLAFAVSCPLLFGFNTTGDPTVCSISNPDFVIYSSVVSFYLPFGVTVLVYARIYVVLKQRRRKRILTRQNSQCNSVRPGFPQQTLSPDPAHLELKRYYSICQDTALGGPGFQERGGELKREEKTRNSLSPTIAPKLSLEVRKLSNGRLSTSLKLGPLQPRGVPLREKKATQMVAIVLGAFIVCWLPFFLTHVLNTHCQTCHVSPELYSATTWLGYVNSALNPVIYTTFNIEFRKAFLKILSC
Sequence of Epidermal growth factor receptor (Homo sapiens) (P00533 whole entry): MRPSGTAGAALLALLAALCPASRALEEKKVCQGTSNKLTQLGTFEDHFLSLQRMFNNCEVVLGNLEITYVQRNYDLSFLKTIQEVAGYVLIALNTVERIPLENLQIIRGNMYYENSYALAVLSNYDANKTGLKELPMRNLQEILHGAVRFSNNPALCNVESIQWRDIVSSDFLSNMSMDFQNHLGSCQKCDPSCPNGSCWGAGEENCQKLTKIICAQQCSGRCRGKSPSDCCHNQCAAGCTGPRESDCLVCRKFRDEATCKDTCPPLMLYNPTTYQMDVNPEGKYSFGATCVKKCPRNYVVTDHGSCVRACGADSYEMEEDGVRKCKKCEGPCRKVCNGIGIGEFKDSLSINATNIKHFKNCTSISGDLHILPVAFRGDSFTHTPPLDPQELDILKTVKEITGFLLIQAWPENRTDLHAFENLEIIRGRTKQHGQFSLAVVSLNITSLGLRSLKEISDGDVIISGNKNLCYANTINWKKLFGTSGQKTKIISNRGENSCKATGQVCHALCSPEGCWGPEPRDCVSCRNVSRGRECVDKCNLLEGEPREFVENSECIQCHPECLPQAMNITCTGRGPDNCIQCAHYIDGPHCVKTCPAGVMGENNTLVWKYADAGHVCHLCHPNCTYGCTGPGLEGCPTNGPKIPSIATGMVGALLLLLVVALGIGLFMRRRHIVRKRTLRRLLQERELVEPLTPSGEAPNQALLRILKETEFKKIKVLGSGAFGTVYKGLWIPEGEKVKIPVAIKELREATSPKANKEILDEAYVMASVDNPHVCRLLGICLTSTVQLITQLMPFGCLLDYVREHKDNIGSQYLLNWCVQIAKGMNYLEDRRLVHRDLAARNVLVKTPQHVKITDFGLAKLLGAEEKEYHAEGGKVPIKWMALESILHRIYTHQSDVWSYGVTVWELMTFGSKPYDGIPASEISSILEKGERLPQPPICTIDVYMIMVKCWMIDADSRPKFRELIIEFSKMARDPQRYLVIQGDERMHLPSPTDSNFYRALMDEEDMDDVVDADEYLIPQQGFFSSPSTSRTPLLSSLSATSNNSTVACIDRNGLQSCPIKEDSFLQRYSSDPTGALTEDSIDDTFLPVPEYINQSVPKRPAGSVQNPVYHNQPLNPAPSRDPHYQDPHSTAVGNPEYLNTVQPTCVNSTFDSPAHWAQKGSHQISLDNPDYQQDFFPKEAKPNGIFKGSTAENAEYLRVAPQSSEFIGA
Sequence of Insulin receptor (Homo sapiens) (P06213 28-758 limits assumed): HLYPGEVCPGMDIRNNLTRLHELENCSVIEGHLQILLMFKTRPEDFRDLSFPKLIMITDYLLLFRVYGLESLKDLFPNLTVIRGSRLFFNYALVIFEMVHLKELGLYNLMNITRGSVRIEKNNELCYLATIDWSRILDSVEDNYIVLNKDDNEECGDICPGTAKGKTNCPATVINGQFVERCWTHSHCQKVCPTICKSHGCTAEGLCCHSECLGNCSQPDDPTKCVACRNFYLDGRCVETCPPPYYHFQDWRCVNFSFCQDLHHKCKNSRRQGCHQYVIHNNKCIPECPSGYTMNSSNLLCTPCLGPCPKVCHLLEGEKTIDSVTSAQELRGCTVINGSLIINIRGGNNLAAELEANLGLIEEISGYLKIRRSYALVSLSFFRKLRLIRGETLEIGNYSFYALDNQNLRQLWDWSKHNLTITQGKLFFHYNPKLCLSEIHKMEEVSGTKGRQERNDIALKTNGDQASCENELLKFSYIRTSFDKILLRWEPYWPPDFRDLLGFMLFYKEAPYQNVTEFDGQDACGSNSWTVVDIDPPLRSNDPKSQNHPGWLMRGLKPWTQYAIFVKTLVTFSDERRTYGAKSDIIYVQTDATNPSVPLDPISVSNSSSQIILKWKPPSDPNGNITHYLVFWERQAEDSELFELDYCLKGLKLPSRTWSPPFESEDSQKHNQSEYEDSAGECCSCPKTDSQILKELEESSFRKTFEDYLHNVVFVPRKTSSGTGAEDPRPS
Sequence of Insulin receptor (Homo sapiens) (P06213 763-1382 limits assumed): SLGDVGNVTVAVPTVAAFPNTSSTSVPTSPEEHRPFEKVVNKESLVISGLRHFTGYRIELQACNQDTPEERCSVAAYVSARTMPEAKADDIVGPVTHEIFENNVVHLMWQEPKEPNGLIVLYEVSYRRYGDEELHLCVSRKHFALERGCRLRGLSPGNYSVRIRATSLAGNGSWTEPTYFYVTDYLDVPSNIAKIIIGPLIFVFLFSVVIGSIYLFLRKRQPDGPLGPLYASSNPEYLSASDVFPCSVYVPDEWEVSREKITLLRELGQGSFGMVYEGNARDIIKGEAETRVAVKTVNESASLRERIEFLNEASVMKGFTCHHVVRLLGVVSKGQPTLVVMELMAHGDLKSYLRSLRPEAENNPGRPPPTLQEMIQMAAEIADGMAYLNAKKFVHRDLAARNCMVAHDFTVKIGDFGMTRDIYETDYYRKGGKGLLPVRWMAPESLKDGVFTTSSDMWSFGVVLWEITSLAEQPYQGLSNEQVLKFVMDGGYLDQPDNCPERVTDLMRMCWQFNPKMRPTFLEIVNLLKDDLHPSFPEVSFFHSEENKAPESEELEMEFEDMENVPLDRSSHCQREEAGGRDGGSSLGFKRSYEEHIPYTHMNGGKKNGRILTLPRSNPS

Compound: CC(=O)c1csc(C(=O)CCl)c1
- inhibition [1]: < 10%
- inhibition [2]: < 10%
- inhibition [3]: 12%
- inhibition (Rattus norvegicus [4]): < 10%
- inhibition [5]: < 10%
- inhibition [6]: < 10%
- inhibition [7]: 22%
- inhibition (Bos taurus): < 10%
- inhibition (Rattus norvegicus [8]): < 10%
- inhibition [9]: < 10%
- inhibition [10]: < 10%
- inhibition [11]: < 10%
- inhibition (Rattus norvegicus [12]): < 10%
- inhibition (Rattus norvegicus [13]): 17%
- inhibition (Rattus norvegicus [14]): < 10%
- inhibition [15]: < 10%
- inhibition [16]: < 10%

Compound: c1ccc(-c2nc(-c3ccccc3)n(-c3ccccc3)n2)cc1
- IC50 [17]: > 100 µM

Compound: CCOC(=O)c1cccs1
- IC50 [17]: > 100 µM

Compound: O=Cc1cc(Br)c(Br)s1
- IC50 [17]: > 100 µM

Compound: Cc1sc(C(=O)CCl)cc1C(=O)CCl
- inhibition [1]: < 10%
- inhibition [2]: < 10%
- inhibition [3]: < 10%
- inhibition (Rattus norvegicus [4]): < 10%
- inhibition [5]: 12%
- inhibition [6]: < 10%
- inhibition [7]: 54%
- inhibition (Bos taurus): 17%
- inhibition (Rattus norvegicus [8]): < 10%
- inhibition [9]: 25%
- inhibition [10]: < 10%
- inhibition [11]: < 10%
- inhibition (Rattus norvegicus [12]): < 10%
- inhibition (Rattus norvegicus [13]): < 10%
- inhibition (Rattus norvegicus [14]): < 10%
- inhibition [15]: < 10%
- inhibition [16]: < 10%

Compound: CCOC(=O)c1ccccc1 [ETHYL BENZOATE]
- IC50 [17]: > 100 µM

Compound: N=C(c1ccccc1Cl)c1ccccc1N(NC(=O)c1ccccc1)c1ccccc1
- IC50 [17]: > 100 µM

Compound: O=C(CCCCl)c1ccc(Br)s1
- IC50 [17]: > 100 µM

Compound: O=C(CBr)c1scc(Br)c1Br
- inhibition [1]: < 10%
- inhibition [2]: < 10%
- inhibition [3]: < 10%
- inhibition (Rattus norvegicus [4]): < 10%
- inhibition [5]: < 10%
- inhibition [6]: < 10%
- inhibition [7]: 66%
- inhibition (Bos taurus): < 10%
- inhibition (Rattus norvegicus [8]): < 10%
- inhibition [9]: 17%
- inhibition [10]: < 10%
- inhibition [11]: < 10%
- inhibition (Rattus norvegicus [12]): < 10%
- inhibition (Rattus norvegicus [13]): 22%
- IC50 [17]: 1 µM
- inhibition (Rattus norvegicus [14]): < 10%
- inhibition [15]: < 10%
- inhibition [16]: < 10%

Compound: O=Cc1cccs1 [2-THIOPHENENECARBOXALDEHYDE]
- IC50 [17]: > 100 µM

Compound: CCOC(=O)c1sc(C)c(C)c1O
- IC50 [17]: > 100 µM

Compound: CC(N)Cc1cc(Cl)cs1 (stereo unspecified)
- IC50 [17]: > 100 µM

Compound: O=C(CBr)c1sc(Br)cc1Br
- IC50 [17]: 1 µM

Compound: O=C(CCl)c1ccc(Br)s1
- inhibition [1]: < 10%
- inhibition [2]: < 10%
- inhibition [3]: < 10%
- inhibition (Rattus norvegicus [4]): < 10%
- inhibition [5]: < 10%
- inhibition [6]: < 10%
- inhibition [7]: 19%
- inhibition (Bos taurus): < 10%
- inhibition (Rattus norvegicus [8]): < 10%
- inhibition [9]: < 10%
- inhibition [10]: < 10%
- inhibition [11]: < 10%
- inhibition (Rattus norvegicus [12]): < 10%
- Activity [18]: Active
- inhibition (Rattus norvegicus [13]): < 10%
- inhibition (Rattus norvegicus [14]): 16%
- inhibition [15]: < 10%
- inhibition [16]: < 10%

Compound: CCOC(=O)c1sc(SC(C)=O)cc1O
- IC50 [17]: 25 µM
